Reference: ChEMBL document CHEMBL1124987, “7-Deaza-2-phenyladenines: structure-activity relationships of potent A1 selective adenosine receptor antagonists” (J Med Chem, 1990)
Activity calls are given as the source filed them. The calls are words filed in the database; no cut-off is given here.

Assays:
Adenosine A2 receptor = Adenosine A2 receptor (Rattus norvegicus, UniProt P29276+P30543); assay: Binding affinity against Adenosine A2 receptor from rat striatal membrane using [3H]NECA as radioligand
Adenosine receptor A1 = target: T1, Adenosine receptor A1 (Rattus norvegicus, UniProt P25099); assay: Binding affinity against Adenosine A1 receptor from rat brain membrane using [3H]R-PIA as radioligand
T1 sequence (P25099 whole entry): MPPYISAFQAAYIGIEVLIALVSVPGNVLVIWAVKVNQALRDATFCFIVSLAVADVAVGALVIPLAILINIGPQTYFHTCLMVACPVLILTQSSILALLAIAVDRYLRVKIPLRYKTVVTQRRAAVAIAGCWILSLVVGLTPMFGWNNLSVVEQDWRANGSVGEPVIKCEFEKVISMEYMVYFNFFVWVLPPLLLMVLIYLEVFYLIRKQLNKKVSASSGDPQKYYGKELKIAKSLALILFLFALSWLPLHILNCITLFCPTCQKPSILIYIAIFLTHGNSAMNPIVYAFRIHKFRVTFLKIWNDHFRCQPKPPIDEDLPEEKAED
Outline: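 Rat cerebral cortical membranes; displacement of [3H]-(R)-PIA (Kd 1 nM) by a range of test concentrations. Nonspecific binding defined with 5 mM theophylline. Triplicate determinations in three separate experiments. IC50 converted to Ki via Cheng-Prusoff.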

[1] = target: T2, Adenosine A2 receptor (Rattus norvegicus) (UniProt P29276+P30543); assay: Inhibition of adenylate cyclase stimulation via Adenosine A2 receptor by NECA in rat pheochromocytoma PC12 cells; assay type: functional, cell-based; settings: PC-12
Outline: (§1)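 Membranes from rat pheochromocytoma PC12 cells; adenylate cyclase activated via A2 receptors by NECA, measured with a range of antagonist concentrations. K_B from the Schild equation using the ratio of NECA EC50 values with and without antagonist. Means ± SEM of three separate experiments in triplicate.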

[2] = target: T3, Adenosine receptor A1 (Rattus norvegicus) (UniProt P25099); assay: Reversal of adenylate cyclase inhibition via Adenosine A1 receptor by R-PIA in rat fat cells; assay type: functional, cell-based
T3 sequence (whole entry): T1 sequence (P25099 whole entry)
Outline: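 Rat fat cell membranes; adenylate cyclase inhibited by R-PIA through A1 receptors, and antagonist reversal measured. K_B calculated with the Schild equation from the ratio of R-PIA IC50 values with and without antagonist.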

[3] = target: T2, Adenosine A2 receptor (Rattus norvegicus); assay: Inhibition of adenylate cyclase activity via A2 receptors by NECA in rat PC12 cells; c = Noncompetitive inhibition; assay type: functional, cell-based; settings: PC-12; outline: as §1
[4] = target: T2, Adenosine A2 receptor (Rattus norvegicus); assay: Inhibition of adenylate cyclase stimulation via Adenosine A2 receptor by NECA in rat striatal membrane; b= No effect; assay type: functional
Outline: (§2)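 Rat striatal membranes; adenylate cyclase stimulated by NECA through A2 receptors, with antagonist present or absent. K_B derived by Schild equation from the NECA EC50 ratio with versus without antagonist.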

[5] = target: T2, Adenosine A2 receptor (Rattus norvegicus); assay: Inhibition of adenylate cyclase stimulation via Adenosine A2 receptor by NECA in rat striatal membrane; assay type: functional, cell membranes; settings: Striatum; outline: as §2

Compound | Ki (Adenosine A2 receptor) | Ki (Adenosine receptor A1) | Kb [1] | Kb [2] | Kb [3] | Kb [4] | Kb [5]
CSc1nc(SC)c2c3c(n(-c4ccccc4)c2n1)CCCC3 | > 250 µM | 97.8 µM |  |  |  |  | 
Cc1c(C)n(-c2ccccc2)c2nc(-c3ccccc3)nc(N)c12 | 0.024 µM | 0.036 µM |  |  |  |  | 
Cc1[nH]c2nc(-c3ccccc3)nc(N)c2c1C | 21.3 µM | 1.49 µM | 5.5 µM | 0.8 µM |  |  | 
CCCCCCn1c(C)c(C)c2c(N)ncnc21 | 263 µM | 60 µM | 42 µM |  |  |  | 
Cc1nc(N)c2c(C)c(C)[nH]c2n1 | > 250 µM | 88 µM |  |  |  |  | 
Cc1c(C)n(C(C)c2ccccc2)c2nc(-c3ccccc3Cl)nc(N)c12 (centres undefined) | 28.1 µM | 0.052 µM |  |  |  |  | 
Cc1c(C)n(C(C)c2ccccc2)c2nc(-c3cccc(Cl)c3)nc(N)c12 (centres undefined) | 59.9 µM | 0.028 µM |  |  |  |  | 
C=CCn1c(C)c(C)c2c(N)ncnc21 | 83 µM | 49 µM | 40 µM |  |  |  | 
Clc1ncnc2c1c1ccccc1n2-c1ccccc1 | 4.06 µM | 2.42 µM |  |  |  |  | 
Cc1c(C)n(-c2ccccc2)c2nc(-c3ccccc3Cl)nc(N)c12 | 40.7 µM | 0.99 µM |  |  |  |  | 
O=c1[nH]cnc2c1c1ccccc1n2-c1ccccc1 |  | 0.88 µM |  |  |  |  | 
O=c1[nH]cnc2c1c1c(n2-c2ccccc2)CCCC1 |  | 2.07 µM |  |  |  |  | 
Cc1[nH]c2ncnc(N)c2c1C | 208 µM | 55 µM |  |  |  |  | 
Nc1ncnc2c1c(C(=O)O)c(C(=O)O)n2-c1ccccc1 |  | 67 µM |  |  |  |  | 
Cc1nc(N)c2c(C)c(C)n(-c3ccccc3)c2n1 | 203 µM | 30.4 µM |  |  |  |  | 
Nc1ncnc2c1ccn2-c1ccccc1 | 25 µM | 3.1 µM | 17 µM | 4.6 µM |  |  | 
Cc1c(C)n(-c2ccccc2)c2nc(-c3ccc(Cl)cc3)nc(N)c12 | > 250 µM | 0.122 µM |  | 0.057 µM | Non-competitive inhibition | inactive | 
Cc1c(C)n([C@H](C)c2ccccc2)c2nc(-c3ccccc3)nc(N)c12 | 3.71 µM | 0.0047 µM | 3.06 µM | 0.0038 µM |  |  | 

Compound | Ki (Adenosine A2 receptor) | Ki (Adenosine receptor A1) | Kb [1] | Kb [2] | Kb [3] | Kb [4] | Kb [5]
Cc1c(C)n(Cc2ccc(Br)cc2)c2ncnc(N)c12 | 154.9 µM | > 100 µM |  |  |  |  | 
Cc1c(C)n(-c2ccccc2)c2ncnc(N)c12 | 123 µM | 18 µM | 62 µM | 22 µM |  |  | 
COc1cccc(-n2c(C)c(C)c3c(N)ncnc32)c1OC |  | 54.3 µM |  |  |  |  | 
Nc1ncnc2c1c1ccccc1n2-c1ccccc1 | 5.98 µM | 1.95 µM | 1.73 µM | 3.3 µM |  |  | 14 µM
Cc1c(C)n([C@H]2C[C@H](O)[C@@H](CO)O2)c2ncnc(N)c12 | > 250 µM | > 250 µM |  |  |  |  | 
Nc1ncnc2c1c(C=O)c(C=O)n2-c1ccccc1 | 76.3 µM | 50.1 µM |  |  |  |  | 
Cc1[nH]c2nc(-c3ccccc3Cl)nc(N)c2c1C | 85.6 µM | 5.17 µM |  |  |  |  | 
Cc1c(C)n([C@@H](C)c2ccccc2)c2nc(-c3ccccc3)nc(N)c12 | 80.8 µM | 0.165 µM |  |  |  |  | 
Cc1[nH]c2ncnc(O)c2c1C | 176 µM | 58 µM | 33 µM |  |  |  | 
Oc1ncnc2c1c1c(n2-c2ccccc2)CCCC1 | 1.35 µM |  | 0.87 µM |  |  |  | 1.76 µM
Cc1[nH]c2nc(-c3cccc(Cl)c3)nc(N)c2c1C | 20.8 µM | 0.73 µM |  |  |  |  | 
CS(=O)(=O)c1nc(S(C)(=O)=O)c2c3c(n(-c4ccccc4)c2n1)CCCC3 | 157 µM | 16.9 µM |  |  |  |  | 
Oc1ncnc2c1c1ccccc1n2-c1ccccc1 | 1.44 µM |  | 0.22 µM | 1.4 µM |  |  | 
Cc1[nH]c2nc(-c3ccc(Cl)cc3)nc(N)c2c1C | 35.6 µM | 1.24 µM |  |  |  |  | 
Nc1ncnc2c1c1c(n2-c2ccccc2)CCCC1 | 10.9 µM | 3.24 µM | 7.5 µM |  |  |  | 31.6 µM
NNc1ncnc2c1c1ccccc1n2-c1ccccc1 | 7.71 µM | 8.42 µM |  |  |  |  | 
Sc1nc(S)c2c3c(n(-c4ccccc4)c2n1)CCCC3 | > 250 µM | 84.8 µM |  |  |  |  | 
c1ccc(-n2c3ccccc3c3c(NC4CCCCC4)ncnc32)cc1 | 133 µM | 1.96 µM |  |  |  |  | 
